The values that follow come from ChEMBL document CHEMBL1165866, “Design, synthesis, and in vitro antitumor evaluation of novel diaryl ureas derivatives” (Eur J Med Chem, 2010).

In assay [1] the test system is MDA-MB-231. The assay can be described thus: Cytotoxicity against human MDA-MB-231 cells assessed as growth inhibition at 10 uM after 72 hrs by MTT based WST-8 assay. As to conditions: MDA-MB-231, 72 h, read-out: GI. The assay is classed as functional. In outline:
(§1)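 Single-concentration screen at 10 μM. Cells in RPMI1640 with 10% FBS were seeded at 5.0×10^3 cells/well, adhered for 4 h, then exposed for 72 h at 37 °C, 5% CO2. Medium was removed and WST-8 reagent added for 1.5 h. Absorbance was read at 450 nm with 650 nm correction and growth was expressed as percentage of vehicle-control absorbance.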
On the technique in general: Formazan colour is commonly taken as a measure of viable cells.

The test system of assay [2] is A549. The experiment in a line: Cytotoxicity against human A549 cells assessed as growth inhibition at 10 uM after 72 hrs by MTT based WST-8 assay. The assay is classed as functional. As to conditions: A549, 72 h, read-out: GI. In outline:
as §1

In assay [3] the test system is A549. The assay can be described thus: Cytotoxicity against human A549 cells assessed as growth inhibition after 72 hrs by MTT based WST-8 assay. Format: functional, cell-based. As to conditions: A549, 72 h. In outline: (§2)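 Cells in RPMI1640 with 10% FBS were seeded at 5.0×10^3 cells/well and left to adhere for 4 h at 37 °C, 5% CO2. Compound was then added for 72 h. Medium was removed and WST-8 reagent (stock: 5 mM WST-8, 0.2 mM 1-methoxyphenazinium salt, 150 mM NaCl) was added for 1.5 h at 37 °C. A450 was read with 650 nm correction. IC50 was taken from concentration–response curves as % of vehicle-control absorbance.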

The subject of assay [4] is MDA-MB-231. The assay can be described thus: Cytotoxicity against human MDA-MB-231 cells assessed as growth inhibition after 72 hrs by MTT based WST-8 assay. The conditions noted are these: MDA-MB-231, 72 h. Format: functional, cell-based. The method, boiled down: as §2

By IC50 is commonly meant the midpoint of a concentration-inhibition curve. Regarding `O=C(Nc1ccc(Oc2ccc(-c3nccs3)cc2)cc1)Nc1cc(C(F)(F)F)ccc1Cl`, the inhibition of growth at 10 µM was 60.4% with MDA-MB-231 [1] and 75.5% in the assay with A549 [2]. In addition, the IC50 stood at 7.04 µM in the assay on A549 [3] and 8.9 µM in the assay with MDA-MB-231 [4].
With `O=C(Nc1ccc(Oc2ccc(-c3nccs3)cc2)cc1)Nc1ccc(Cl)c(C(F)(F)F)c1`, the inhibition of growth at 10 µM in the assay on MDA-MB-231 [1] is 69.6%; in the assay on A549 [2] it was 77.6%. For the same compound, the IC50 was 3.81 µM with A549 [3] and 6.06 µM in the assay on MDA-MB-231 [4].
On to `O=C(Nc1ccc(Oc2ccc(-c3nccs3)cc2)cc1)Nc1ccc(Cl)c([N+](=O)[O-])c1`, for which the inhibition of growth at 10 µM in the assay with MDA-MB-231 [1] is 72.8%; with A549 [2] it was 77.1%. The figures for the IC50 in the assay on A549 [3] and in the assay with MDA-MB-231 [4] were 3.89 µM and 6.87 µM, respectively.
On to `COC(=O)c1sccc1NC(=O)Nc1ccc(Oc2ccc(-c3nccs3)cc2)cc1`, for which the inhibition of growth at 10 µM with MDA-MB-231 [1] stood at 11%; in the assay with A549 [2], 6.78%.
For the compound `O=C(Nc1ccc(Cl)cc1)Nc1ccc(Oc2ccc(-c3ncc[nH]3)cc2)cc1`, the inhibition of growth at 10 µM was 47.6% in the assay with MDA-MB-231 [1] and 8.86% in the assay with A549 [2].
Turning to `O=C(Nc1ccc(Oc2ccc(-c3ncc[nH]3)cc2)cc1)Nc1cc(Br)cc(C(F)(F)F)c1`, the results for the inhibition of growth at 10 µM in the assay on MDA-MB-231 [1] and in the assay on A549 [2] were -13.6% and 44.1%, respectively.
In the case of `O=C(Nc1ccc(Oc2ccc(-c3ncc[nH]3)cc2)cc1)Nc1ccc(F)c(Cl)c1`, the inhibition of growth at 10 µM with MDA-MB-231 [1] was 4.2%; in the assay with A549 [2], 14.6%.
For `COC(=O)c1sccc1NC(=O)Nc1ccc(Oc2ccc(-c3ncc[nH]3)cc2)cc1`, the values for the inhibition of growth at 10 µM in the assay on MDA-MB-231 [1] and in the assay with A549 [2] were -1.46% and 2.34%, respectively.
Consider `O=C(Nc1ccc(Oc2ccc(-c3ncc[nH]3)cc2)cc1)Nc1ccc(F)c(C(F)(F)F)c1`, for which the inhibition of growth at 10 µM in the assay with MDA-MB-231 [1] amounted to 26.6%; in the assay with A549 [2], 63.3%. Moreover, the IC50 in the assay on A549 [3] came out at 10.5 µM.
With `Cc1ccc(NC(=O)Nc2ccc(Oc3ccc(-c4ncc[nH]4)cc3)cc2)cc1`, the results for the inhibition of growth at 10 µM in the assay with MDA-MB-231 [1] and in the assay with A549 [2] were 49.3% and 24.6%, respectively.
On to `O=C(Nc1ccccc1)Nc1ccc(Oc2ccc(-c3ncc[nH]3)cc2)cc1`, for which the inhibition of growth at 10 µM with MDA-MB-231 [1] was 11.4%; in the assay on A549 [2] it was 7.09%.
In the case of `O=C(Nc1ccc(Oc2ccc(-c3nccs3)cc2)cc1)Nc1cccc(C(F)(F)F)c1`, the figures for the inhibition of growth at 10 µM in the assay on MDA-MB-231 [1] and with A549 [2] were 64.1% and 71.5%, respectively. Also, the IC50 in the assay on A549 [3] is 5.56 µM; in the assay with MDA-MB-231 [4], 9.55 µM.
Consider `O=C(Nc1ccc(Cl)cc1)Nc1ccc(Oc2ccc(-c3nccs3)cc2)cc1`, for which the inhibition of growth at 10 µM in the assay with MDA-MB-231 [1] worked out at 32.5%; in the assay on A549 [2] it was 17.7%.
For `Cc1ccc(NC(=O)Nc2ccc(Oc3ccc(-c4nccs4)cc3)cc2)cc1`, the inhibition of growth at 10 µM turned out to be 22.8% with MDA-MB-231 [1] and 15.6% in the assay with A549 [2].
For the compound `O=C(Nc1ccc(Oc2ccc(-c3ncc[nH]3)cc2)cc1)Nc1ccc(Cl)c(C(F)(F)F)c1`, the results for the inhibition of growth at 10 µM in the assay on MDA-MB-231 [1] and with A549 [2] were 38.1% and 67.9%, respectively. Also, the IC50 in the assay with A549 [3] came out at 7.09 µM.
On to `O=C(Nc1ccc(Oc2ccc(-c3ncc[nH]3)cc2)cc1)Nc1cc(C(F)(F)F)ccc1Cl`, for which the inhibition of growth at 10 µM in the assay with MDA-MB-231 [1] turned out to be 32.3%; in the assay with A549 [2], 22.3%.
Turning to `O=C(Nc1ccc(Oc2ccc(-c3ncc[nH]3)cc2)cc1)Nc1ccc(Cl)c([N+](=O)[O-])c1`, the inhibition of growth at 10 µM in the assay with MDA-MB-231 [1] is 3.36%; in the assay with A549 [2], 12.4%.
In the case of `O=C(Nc1ccc(Oc2ccc(-c3nccs3)cc2)cc1)Nc1ccc(F)c(C(F)(F)F)c1`, the inhibition of growth at 10 µM in the assay on MDA-MB-231 [1] was 71.8%; in the assay on A549 [2], 76.4%. The IC50 amounted to 4.98 µM with A549 [3] and 8.66 µM in the assay on MDA-MB-231 [4].
Take `O=C(Nc1ccc(Oc2ccc(-c3nccs3)cc2)cc1)Nc1cc(Br)cc(C(F)(F)F)c1`: the inhibition of growth at 10 µM is 72.8% in the assay on MDA-MB-231 [1] and 81.7% in the assay with A549 [2]. In addition, the IC50 amounted to 2.71 µM in the assay with A549 [3] and 4.19 µM in the assay on MDA-MB-231 [4].
Regarding `O=C(Nc1ccc(Oc2ccc(-c3nccs3)cc2)cc1)Nc1ccc(F)c(Cl)c1`, the results for the inhibition of growth at 10 µM with MDA-MB-231 [1] and in the assay on A549 [2] were 43.9% and 37.3%, respectively.
With `O=C(Nc1ccc(Oc2ccc(-c3ncc[nH]3)cc2)cc1)Nc1cccc(C(F)(F)F)c1`, the inhibition of growth at 10 µM with MDA-MB-231 [1] came to 28.1%; in the assay on A549 [2], 30%.
With `CNC(=O)c1cc(Oc2ccc(NC(=O)Nc3ccc(Cl)c(C(F)(F)F)c3)cc2)ccn1` [SORAFENIB], the inhibition of growth at 10 µM with MDA-MB-231 [1] was found to be 79.6%; with A549 [2] it was 81.2%. Moreover, the IC50 in the assay with A549 [3] stood at 5.21 µM; in the assay on MDA-MB-231 [4], 7.62 µM.
